Shown are actives, neighbours in structure and some others; about 1.8% of the full set was active somewhere.
MT1-MMP act inh: blockers of MT1-MMP proenzyme processing, primary screen, HT1080 RFP-PRO-GFP cells, GFP/RFP fluorescence | Matrix metalloproteinase-14 (Homo sapiens), P50281 | GFP/RFP ratio fluorescence, overnight; percent of plate control window, DMSO zero | GFP/RFP ratio change, % at 20 µM | hit rate 0.061% among 360,000 | AID 651647, 2012;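 active = GFP/RFP ratio change of at least 30% with cell ATP level not reduced by more than half and red fluorescence within 50% of control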
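Assay system – RFP-PRO-GFP reporter HT1080 cells · Compound dosing – single dose of 20 µM compound, 1% DMSO final · Incubation – overnight compound exposure at 37 °C · Measure – GFP/RFP fluorescence ratio · Benchmarks – DMSO wells and RFP-L50D-GFP cells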
MIN6 prolif-1: inducers of MIN6 beta-cell proliferation, primary screen, ATP luminescence, uHTS; MIN6 cells proliferation, ATPlite luminescence, 48 h; cells starved in 0.2% serum; 100% = growth in 10% serum; proliferation, % at 10 µM; hit rate 0.29% among 330,000; AID 2380, 2010;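 active = compounds whose signal lies at least 3.5 SD above the mean of all wells on their plate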
MsrA inhibitor: bovine MsrA enzyme inhibitors, primary screen, biochemical, absorbance, HTS | hit rate 0.75% among 360,000 | Methionine sulfoxide reductase A (Bos taurus) | purified bovine MsrA, absorbance read-out | inhibition, % at 15.5 µM; in the data active = inhibition above about 4.5%
SKN-1 block: suppressors of acrylamide-induced Pgst-4::GFP reporter in worms, primary screen, SKN-1 inhibitor project, whole organism, uHTS, GFP/RFP fluorescence ratio, strain VP596; inhibition, % at 21.8 µM; AID 624304, 2012; C. elegans VP596 Pgst-4::GFP/RFP ratio, 24 h; hit rate 0.49% among 360,000;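 active = interference check ratio from 0.5 to 1.5 plus GFP to RFP signal ratio inhibition reaching or exceeding a fixed threshold, cut at about 30% in these data, passing the limit was not always enough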
DAGLB inhibitor: DAGLB lipase inhibitors, primary screen, biochemical, fluorescence, HTS | Diacylglycerol lipase-beta (Homo sapiens), Q8NCG7 | HEK293T DAGLB membrane lysate, EnzChek fluorogenic substrate | inhibition, % at 5.17 µM | hit rate 0.059% among 340,000 | AID 504411, 2011; in the data active = inhibition above about 34%
Target sequence (Q8NCG7 whole entry, looked up): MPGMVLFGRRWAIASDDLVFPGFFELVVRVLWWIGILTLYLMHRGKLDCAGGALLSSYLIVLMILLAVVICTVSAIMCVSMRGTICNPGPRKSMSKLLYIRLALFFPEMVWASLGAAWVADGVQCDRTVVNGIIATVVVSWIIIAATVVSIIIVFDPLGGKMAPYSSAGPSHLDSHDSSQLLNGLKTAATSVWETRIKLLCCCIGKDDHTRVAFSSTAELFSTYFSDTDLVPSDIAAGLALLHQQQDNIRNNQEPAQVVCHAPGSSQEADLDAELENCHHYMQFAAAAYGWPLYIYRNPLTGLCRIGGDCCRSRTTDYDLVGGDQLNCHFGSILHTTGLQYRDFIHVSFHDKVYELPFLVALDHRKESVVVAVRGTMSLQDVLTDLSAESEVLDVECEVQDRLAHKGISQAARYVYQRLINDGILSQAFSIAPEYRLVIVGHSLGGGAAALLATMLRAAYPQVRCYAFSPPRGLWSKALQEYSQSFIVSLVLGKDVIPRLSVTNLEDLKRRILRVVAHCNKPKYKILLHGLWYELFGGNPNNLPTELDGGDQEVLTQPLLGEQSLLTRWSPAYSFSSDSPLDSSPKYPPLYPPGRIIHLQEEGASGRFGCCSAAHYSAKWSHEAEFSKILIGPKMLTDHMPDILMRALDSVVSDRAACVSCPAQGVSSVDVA
bovine MsrA act: bovine MsrA enzyme activators, primary screen, biochemical, absorbance, HTS; Methionine sulfoxide reductase A (Bos taurus); purified bovine MsrA, absorbance read-out; activation, % at 10.6 µM; hit rate 0.3% among 360,000; AID 602163, 2012; in the data active = activation above about 7.5%
MIN6 prolif-2: inducers of beta-cell proliferation in MIN6, confirmation, MIN6 cells, mouse; shares compounds with MIN6 prolif-1; ATPlite luminescence, 48 h; cells kept in 0.2% serum; scaled between 0.2% and 10% serum; proliferation increase, % at 50 µM; 920 tested, under 10 active; AID 463095, 2010;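 active = proliferation increase above 40% at any of the four tested concentrations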
Of the large screens only hits and unclear results are named; the others gave an inactive call (follow-up assays come after a bar, where shown).

COc1ccc(C(=O)N2CCC2)cc1S(=O)(=O)NCc1ccc(Cl)cc1	MIN6 prolif-1 8.2 | MIN6 prolif-2 inactive
C[C@H](c1ccccc1)N1C[C@@H](COCc2ccccc2)Oc2cccc(F)c2S1(=O)=O	none (no result: MT1-MMP act inh, MIN6 prolif-1, SKN-1 block, DAGLB inhibitor, bovine MsrA act)
CCOC(=O)N[C@H](C(=O)N1CCC[C@H]1C(=O)NCCc1ccccc1Cl)c1ccccc1	none (no result: MT1-MMP act inh, MIN6 prolif-1, SKN-1 block, DAGLB inhibitor, bovine MsrA act)
COc1ccccc1CC(=O)Nc1ccccc1C(=O)O	none
Cc1cc(C)c2nc(N3CCCN(C(=O)c4ccco4)CC3)c(C#N)cc2c1	none
Nc1ncnc(NCc2ccc(F)cc2)c1[N+](=O)[O-]	none
CCSc1nc(N)c(C#N)c(-c2ccco2)c1C#N	MIN6 prolif-1 14 | MIN6 prolif-2 inactive
Cc1ccccc1Oc1ncnc2oc(-c3ccccc3)cc12	none
FC(F)(F)c1nc2nc(Cl)c(Cl)nc2[nH]1	none (no result: MIN6 prolif-1)
COc1ccc(CNC(=O)CN(CCC(C)C)S(=O)(=O)c2ccc3c(c2)OCCO3)cc1	MIN6 prolif-1 5.3 | MIN6 prolif-2 inactive
FC(F)(F)c1nc2nncn2c2c1CCCCC2	MIN6 prolif-1 7.4 | MIN6 prolif-2 inactive
CCCCCCC12C(=Cc3cc4c(cc31)OCCO4)c1cc(OC)c(OC)cc1C(CC(=O)O)N2C(=O)OC (stereo not drawn)	none (no result: MT1-MMP act inh, MIN6 prolif-1, SKN-1 block, DAGLB inhibitor, bovine MsrA act)
O=c1cc[nH]c2ccc(OC(F)(F)F)cc12	none
O=C(NCc1ccco1)c1c(O)c2cccc3c2n(c1=O)CCC3	MIN6 prolif-1 8.8 | MIN6 prolif-2 inactive
COc1ccc2[nH]c3c(c2c1)CC(C)NC3=O (stereo not drawn)	MIN6 prolif-1 7.3 | MIN6 prolif-2 inactive
CCn1c(=O)n(CC)c2cc(N3CCCC3)c(NC(=O)c3cccc(OC)c3)cc21	MIN6 prolif-1 17 | MIN6 prolif-2 inactive
CCOC(=O)C1(Cc2ccccc2C)CCCN(C(=O)CCn2nccc2C)C1 (stereo not drawn)	MIN6 prolif-1 10.5 | MIN6 prolif-2 inactive
O=C(c1cnsn1)N1CCC(CO)(Cc2cccc(F)c2)CC1	MIN6 prolif-1 8.2 | MIN6 prolif-2 inactive
O=C1NC2(CCN(Cc3ccccc3)CC2)Oc2ccccc21	none
O=C(O)CC12CC3CC(C1)CC(n1cncn1)(C3)C2	none
COc1cc(/C=N/NC(=O)CN(Cc2ccccc2)S(=O)(=O)c2ccc3c(c2)OCCO3)ccc1O	MIN6 prolif-1 0.0 | MIN6 prolif-2 inactive
COc1cccc(C(=O)Nc2ccc3c(c2)C(=O)NC3=O)c1	MIN6 prolif-1 9.1 | MIN6 prolif-2 inactive
CCCN(CCC)C(=O)COc1cc(=O)n(CC)c2ccccc12	none
C[C@H](CO)N1C[C@H](C)[C@H](CN(C)C(=O)Nc2ccc3c(c2)OCO3)OCc2cnnn2CCCC1=O	none (no result: MT1-MMP act inh, MIN6 prolif-1, SKN-1 block, DAGLB inhibitor, bovine MsrA act)
COc1ccc(/C=N/N=C2\SC(CC(=O)O)C(=O)N2c2ccccc2)cc1 (stereo not drawn)	none
CC(=O)CCc1ccc(OCCCOc2cccc3cccnc23)cc1	MIN6 prolif-1 5.7 | MIN6 prolif-2 inactive
COc1ccc(F)cc1S(=O)(=O)NCc1ccccc1	MIN6 prolif-1 0.0 | MIN6 prolif-2 inactive
Cc1cc(C)c2c(N)c3ccccc3nc2n1	MIN6 prolif-1 7.5 | MIN6 prolif-2 inactive
COC(=O)C1=C(Cn2cnc3ccccc32)NC(=O)NC1c1cc(C)ccc1C (stereo not drawn)	MIN6 prolif-1 5.4 | MIN6 prolif-2 inactive
Cc1cc(=O)n2[nH]c(SCc3ccccc3)nc2n1	MIN6 prolif-1 8.3 | MIN6 prolif-2 inactive
CCCCOCC1CN(Cc2ccccc2OC)S(=O)(=O)c2cc(Cl)ccc2O1 (stereo not drawn)	none (no result: MT1-MMP act inh, MIN6 prolif-1, SKN-1 block, DAGLB inhibitor, bovine MsrA act)
O=C(Nc1cccc2cccnc12)c1ccc(Cl)cc1	MIN6 prolif-1 5.9 | MIN6 prolif-2 inactive

Screening results: PubChem BioAssay, several laboratories
